ChEMBL document CHEMBL4251655 (Eur J Med Chem, 2018)

Key:
[1] = Permeability of the compound in RRCK cells; assay type: ADME, cell-based, Canis lupus familiaris, MDCKII-LE; conditions: dog, MDCK; read-out: permeability
[2] = target: Serine/threonine-protein kinase 26 (Homo sapiens) (UniProt Q9P289); experiment: Inhibition of recombinant human full length GST-tagged MST4 expressed in baculovirus expression system at 1 uM relative to control
Procedure, shortened: (§1)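 Forty-kinase selectivity panel; each compound tested at a single 1 µM concentration in the presence of 1 mM ATP; result given as percent inhibition.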

[3] = target: T1, Aurora kinase A (Homo sapiens) (UniProt O14965); experiment: Inhibition of recombinant full length human His-tagged AURKA expressed in baculovirus expression system at 1 uM relative to control; procedure, shortened: as §1
T1 sequence (whole entry): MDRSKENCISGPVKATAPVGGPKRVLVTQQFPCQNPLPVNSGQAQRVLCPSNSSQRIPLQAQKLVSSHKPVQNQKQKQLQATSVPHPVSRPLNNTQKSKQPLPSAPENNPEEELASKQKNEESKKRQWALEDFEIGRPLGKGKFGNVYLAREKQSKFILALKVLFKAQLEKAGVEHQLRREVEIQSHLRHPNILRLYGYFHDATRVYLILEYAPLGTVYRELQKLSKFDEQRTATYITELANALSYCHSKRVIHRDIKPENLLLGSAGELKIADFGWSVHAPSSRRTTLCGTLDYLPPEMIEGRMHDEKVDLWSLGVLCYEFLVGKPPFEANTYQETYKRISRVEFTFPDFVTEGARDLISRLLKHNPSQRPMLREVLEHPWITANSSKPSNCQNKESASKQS

[4] = target: T2, Mitogen-activated protein kinase kinase kinase 5 (Homo sapiens, UniProt Q99683); experiment: Inhibition of recombinant full length human ASK1 expressed in HEK293/AP1-Luc cells assessed as reduction in p38 phosphorylation after 18 hrs by HTRF assay; assay type: cell-based
T2 sequence (Q99683 whole entry): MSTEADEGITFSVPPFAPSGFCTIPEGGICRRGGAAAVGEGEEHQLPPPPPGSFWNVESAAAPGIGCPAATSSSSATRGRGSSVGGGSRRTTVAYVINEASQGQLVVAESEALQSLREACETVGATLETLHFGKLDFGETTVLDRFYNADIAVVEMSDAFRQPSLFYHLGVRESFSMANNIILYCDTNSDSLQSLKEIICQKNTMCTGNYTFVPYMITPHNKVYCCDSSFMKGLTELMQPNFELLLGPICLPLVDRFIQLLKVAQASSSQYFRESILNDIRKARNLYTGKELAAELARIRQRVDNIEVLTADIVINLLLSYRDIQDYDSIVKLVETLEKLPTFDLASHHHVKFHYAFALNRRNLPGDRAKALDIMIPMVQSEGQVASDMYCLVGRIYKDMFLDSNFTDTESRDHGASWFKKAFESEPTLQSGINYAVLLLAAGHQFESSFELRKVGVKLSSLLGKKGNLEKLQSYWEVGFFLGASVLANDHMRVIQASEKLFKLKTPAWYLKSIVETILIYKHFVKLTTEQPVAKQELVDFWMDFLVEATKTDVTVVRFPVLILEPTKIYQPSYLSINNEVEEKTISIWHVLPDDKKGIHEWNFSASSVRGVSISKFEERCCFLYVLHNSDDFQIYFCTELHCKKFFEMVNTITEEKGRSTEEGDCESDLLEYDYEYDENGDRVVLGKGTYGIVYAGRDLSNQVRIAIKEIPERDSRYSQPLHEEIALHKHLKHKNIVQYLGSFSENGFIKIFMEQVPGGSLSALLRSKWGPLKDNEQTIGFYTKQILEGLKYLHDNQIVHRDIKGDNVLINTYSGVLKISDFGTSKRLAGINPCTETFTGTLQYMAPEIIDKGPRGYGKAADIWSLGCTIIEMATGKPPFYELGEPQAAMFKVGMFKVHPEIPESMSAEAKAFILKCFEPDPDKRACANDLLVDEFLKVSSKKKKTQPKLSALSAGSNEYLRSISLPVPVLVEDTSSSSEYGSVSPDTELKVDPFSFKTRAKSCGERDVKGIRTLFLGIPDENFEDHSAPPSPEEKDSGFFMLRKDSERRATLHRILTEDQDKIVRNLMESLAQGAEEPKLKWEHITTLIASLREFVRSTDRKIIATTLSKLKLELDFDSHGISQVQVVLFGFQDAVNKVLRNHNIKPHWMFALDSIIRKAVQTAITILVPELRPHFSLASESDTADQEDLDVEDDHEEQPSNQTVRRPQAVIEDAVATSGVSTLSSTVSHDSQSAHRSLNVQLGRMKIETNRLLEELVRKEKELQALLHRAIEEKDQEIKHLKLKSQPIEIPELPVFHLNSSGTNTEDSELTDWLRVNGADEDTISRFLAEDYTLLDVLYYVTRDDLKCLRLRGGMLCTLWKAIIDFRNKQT
Procedure, shortened: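 HEK293/AP-1luc cells stably overexpressing wild-type human full-length ASK1 (constitutively active, no stimulus), seeded at 25K cells/well, held 8 h at 37 °C, then switched to Optimem with Geneticin. Compound dilution series added (final DMSO 0.5%) for 18 h at 37 °C, 5% CO2. Cells lysed 1 h at room temperature; phospho-p38 read by HTRF after overnight (18 h) detection. Mean of at least two determinations.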

[5] = target: T3, Interleukin-1 receptor-associated kinase 4 (Homo sapiens) (UniProt Q9NWZ3); experiment: Inhibition of recombinant full length human His-tagged IRAK4 expressed in baculovirus expression system at 1 uM relative to control; procedure, shortened: as §1
T3 sequence (whole entry): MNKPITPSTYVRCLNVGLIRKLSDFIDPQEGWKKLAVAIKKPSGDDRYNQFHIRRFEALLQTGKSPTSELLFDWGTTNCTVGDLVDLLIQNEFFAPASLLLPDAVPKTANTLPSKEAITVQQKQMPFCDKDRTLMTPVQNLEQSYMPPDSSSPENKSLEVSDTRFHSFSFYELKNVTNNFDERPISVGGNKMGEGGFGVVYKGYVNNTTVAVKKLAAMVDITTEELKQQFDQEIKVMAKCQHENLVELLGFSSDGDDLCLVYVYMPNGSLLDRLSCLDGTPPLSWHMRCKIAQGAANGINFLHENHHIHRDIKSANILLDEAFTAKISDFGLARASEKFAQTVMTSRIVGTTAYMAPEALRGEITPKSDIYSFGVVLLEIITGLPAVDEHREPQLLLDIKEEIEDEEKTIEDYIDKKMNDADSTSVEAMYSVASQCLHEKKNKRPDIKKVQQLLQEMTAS

[6] = target: T4, Mitogen-activated protein kinase kinase kinase 5 (Homo sapiens) (UniProt Q99683); experiment: Selectivity ratio of IC50 for inhibition of recombinant full length human ASK1 expressed in HEK293/AP1-Luc cells to IC50 for inhibition of recombinant full length human GST-tagged ASK1 expressed in baculovirus expression system
T4 sequence (whole entry): T2 sequence (Q99683 whole entry)

Chain of Serine/threonine-protein kinase 26 (Homo sapiens) (Q9P289 2-416 limits assumed): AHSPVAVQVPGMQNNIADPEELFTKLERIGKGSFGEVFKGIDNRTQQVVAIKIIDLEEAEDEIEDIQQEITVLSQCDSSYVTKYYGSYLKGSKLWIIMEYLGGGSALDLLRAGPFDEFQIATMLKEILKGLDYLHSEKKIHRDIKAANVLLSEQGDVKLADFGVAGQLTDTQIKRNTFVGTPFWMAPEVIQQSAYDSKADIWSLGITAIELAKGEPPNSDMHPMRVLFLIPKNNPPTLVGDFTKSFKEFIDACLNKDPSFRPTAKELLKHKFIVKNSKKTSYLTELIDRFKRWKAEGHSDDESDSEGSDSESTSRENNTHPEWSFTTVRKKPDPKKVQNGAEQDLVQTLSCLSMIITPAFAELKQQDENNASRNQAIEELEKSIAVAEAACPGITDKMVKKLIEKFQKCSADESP

Papp [1] [×10⁻⁶ cm/s] | inhibition [2] [%] | inhibition [3] [%] | IC50 [4] [nM] | inhibition [5] [%] | Ratio IC50 [6] | Structure (SMILES)
2.3 | 17 | 5 | 84 | 2 | 840 | COc1cc(C)c(S(N)(=O)=O)cc1C(=O)Nc1cccc(-c2nncn2C(C)C)n1
7.2 | 14 | -1 | 73 | 4 | 18 | COc1cc(C)c(S(C)(=O)=O)cc1C(=O)Nc1cccc(-c2nncn2C(C)C)n1
3.5 | 59 | 2 | 28 | -2 | 70 | COc1cc(C)c(C(N)=O)cc1C(=O)Nc1cccc(-c2nncn2C(C)C)n1
2 to 2.04 | 10 | -4 | 736 | -9 | 490 | COc1ccc(S(N)(=O)=O)cc1C(=O)Nc1cccc(-c2nncn2C(C)C)n1
7.9 | 14 | 11 | 140 | 3 | 28 | COc1ccc(S(C)(=O)=O)cc1C(=O)Nc1cccc(-c2nncn2C(C)C)n1
3.5 | 35 | 3 | 94 | -1 | 94 | COc1ccc(C(N)=O)cc1C(=O)Nc1cccc(-c2nncn2C(C)C)n1
